Screens (PubChem BioAssay)
Shown are actives, neighbours in structure and some others; about 2.4% of the full set was active somewhere.
NPY-Y1 PAM-ag = potentiators or agonists of human neuropeptide Y receptor Y1 | 220,000 tested, 0.37% active | AID 1304 | P25929 | NPY-Y1 expressing cells, potentiator/agonist activation | activation, % at 3.6 µM; in the data active means activation above about 33%, passing the limit was not always enough;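 further: cells stimulated with NPY at EC10 then isoproterenol at EC100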
NPY-Y1 antag = blocks the human neuropeptide Y Y1 receptor; P25929; HEK293-CNG Y1 cells, membrane potential fluorescence; NPY at EC95, then isoproterenol; inhibition, % at 3.6 µM; 200,000 tested, 1% active;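 active means inhibition above the campaign mean inhibition of all tested compounds plus 3 SD, cut at about 20% in these data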
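Assay system: HEK293 cells with Y1 receptor plus CNG channel | Probe or stimulus: NPY (25 nM), isoproterenol (1 µM), Ro 20-1724 (25 µM) | Timing: Compound incubation 1 h at room temperature, readout 45 min post-stimulation | Measured by: Membrane-potential fluorescent dye readout | Benchmarks: High control isoproterenol alone, low control NPY with isoproterenol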
S1P4 antagonist = antagonists of human S1P4 receptor; S1P4-expressing cells, antagonist mode, reporter read-out; inhibition, % at 4.98 µM; 220,000 tested, 0.26% active; AID 1510; in the data active means inhibition above about 29%
Target sequence (O95977 whole entry, looked up): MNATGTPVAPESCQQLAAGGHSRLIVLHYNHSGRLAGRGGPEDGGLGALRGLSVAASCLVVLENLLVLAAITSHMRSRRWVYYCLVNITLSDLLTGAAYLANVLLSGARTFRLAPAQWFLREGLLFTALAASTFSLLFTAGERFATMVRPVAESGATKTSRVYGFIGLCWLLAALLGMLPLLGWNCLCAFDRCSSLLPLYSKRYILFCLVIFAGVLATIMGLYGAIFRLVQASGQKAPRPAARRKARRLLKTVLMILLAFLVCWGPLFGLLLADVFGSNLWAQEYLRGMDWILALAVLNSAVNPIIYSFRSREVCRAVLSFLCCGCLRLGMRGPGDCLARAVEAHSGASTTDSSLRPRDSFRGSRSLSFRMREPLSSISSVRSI
S1P4 agonist = activates the human S1P4 receptor | O95977 | S1P4-expressing cell line, agonist reporter assay | activation, % at 4.98 µM | 220,000 tested, 0.35% active | AID 1509; in the data active means activation above about 11%
NPY2 pot ag = human NPY-Y2 potentiation or agonism, primary screen; cells expressing NPY-Y2, potentiator/agonist read-out; activation, % at 3.6 µM; 220,000 tested, 0.45% active; in the data active means activation above about 27%;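 further: cells stimulated with NPY near EC25 plus isoproterenol at EC100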
NPY-Y2 antag = blocks the human neuropeptide Y Y2 receptor; inhibition, % at 2.7 µM; NPY-Y2 expressing cells, antagonist mode; 140,000 tested, 0.99% active; in the data active means inhibition above about 17%
Numbers stand for hits; i = inactive; nt = no result given.

SMILES	NPY-Y1 PAM-ag	NPY-Y1 antag	S1P4 antagonist	S1P4 agonist	NPY2 pot ag	NPY-Y2 antag
Nc1nc(SCC(=O)Nc2ccccc2C(F)(F)F)[nH]c(=O)c1-c1ccccc1	i	i	i	i	i	nt
CCc1ccc(-c2nc(CSCC(=O)NCc3ccco3)c(C)o2)cc1	i	21	i	i	i	nt
O=C(Nc1ccc(NC(=O)c2cc([N+](=O)[O-])ccc2N2CCOCC2)cc1)c1cccs1	i	i	i	i	i	nt
Cc1ccc(C(=O)Nc2ncc(Cc3ccccc3)s2)o1	i	i	i	i	i	i
COc1ccc(NC(=O)Cc2nc3ccccc3[nH]2)cc1	i	i	i	i	i	22
CN1CCN(c2ccccc2NC(=O)Cc2ccc(Cl)cc2)CC1	i	23	i	i	i	24
Cc1ccc(-c2[nH]nc(N)c2N=Nc2cccc(Cl)c2C)cc1	46	i	i	i	i	i
S=C(NCc1ccco1)N1CCN(c2ccccc2Cl)CC1	i	i	i	i	i	nt
CC(C)(CO)NCC(O)COc1ccc2c(c1)CCC2 (configuration not stated)	101	i	i	i	88	i
C/C(=N/NC(=O)c1cc(O)c(O)c(O)c1)c1ccc([N+](=O)[O-])cc1	i	i	i	i	i	nt
O=C1c2cccc3c([N+](=O)[O-])ccc(c23)C(=O)N1c1nccs1	i	i	99	i	i	i
CCN(CC)S(=O)(=O)c1cccc(-c2nnc(SCCOc3ccc(Cl)cc3)o2)c1	i	32	i	i	i	29
Oc1ccc(N=Nc2c(O)ccc3ccccc23)cc1	87	i	i	i	82	i
NC(=O)c1cnn(-c2ccc3ccccc3c2)c1N	i	i	i	i	i	nt
COc1ccc(CC2(CO)CCN(Cc3cccc(OC)c3OC)CC2)cc1	i	i	i	i	i	nt
O=C(COc1ccc(Cl)cc1)NCCSCc1cccc(Cl)c1	i	i	i	i	i	17
OCCN(/C=N/c1nc(-c2ccc(Br)cc2)cs1)CCO	i	i	i	i	i	i
COC(=O)C1=CN(C2CC2)C=C(C(=O)OC)C1c1ccc(C(=O)OC)cc1	i	i	i	i	i	i
CC1CCCCN1S(=O)(=O)c1ccc(C(=O)Nc2nnc(-c3ccccc3Cl)o2)cc1 (configuration not stated)	95	i	i	i	99	i
O=C1CC(N2CCN(c3ccc(F)cc3)CC2)C(=O)N1Cc1cccs1 (configuration not stated)	i	i	i	i	i	i
C=CCc1ccccc1OCC(O)CNC(=O)c1ccccc1C(=O)O (configuration not stated)	87	nt	i	i	92	nt
COC(=O)c1cc(COC(=O)c2nc3nccc(C)n3n2)oc1C	i	i	i	i	i	nt
Cc1ccc(NC(=O)CN(C)CC(=O)Nc2ccccc2Oc2ccccc2)cc1	i	i	i	i	i	nt
Cc1ccc(N=C(NOCc2ccc(Cl)cc2Cl)c2nonc2N)c(C)c1	i	32	i	i	i	21
CCOC(=O)c1c(C)n(C)c2ccc(O)c(CN(CC)CC)c12	70	i	i	i	60	i
SMILES	NPY-Y1 PAM-ag	NPY-Y1 antag	S1P4 antagonist	S1P4 agonist	NPY2 pot ag	NPY-Y2 antag
CCCNCC(O)COc1ccccc1C(=O)CCc1ccccc1 (configuration not stated)	99	i	i	i	87	i
NC(=O)CSc1nc2cc3c(cc2c(=O)n1CCCC(=O)NCc1ccc2c(c1)OCO2)OCO3	i	i	i	i	i	i
Cc1ccc(-c2cc(C(F)F)n3ncc(C(=O)N4CCN5CCCC5C4)c3n2)cc1 (configuration not stated)	i	21	i	i	i	19
O=C1Nc2ccccc2/C1=N\N=C\C1=C(N2CCOCC2)C(=C\c2ccccc2)/CC1	46	i	i	i	42	i
COc1ccccc1NC(=O)Nc1ccc2c(c1)nc(C)n2C	i	i	i	i	i	nt
CCCCn1c(=N)n(CC(O)COc2cccc(C)c2)c2ccccc21 (configuration not stated)	i	31	i	i	i	54
COc1ccc(S(=O)(=O)N2CCOCC2)cc1NC(=O)CN1CCC(Cc2ccccc2)CC1	i	39.8	i	i	i	31.9
CCC(=O)c1ccc(OCC(O)CN(CCc2ccccc2)Cc2ccccc2)cc1 (configuration not stated)	i	i	i	i	i	i
CCCCN(CCCC)CC(O)CN(c1cc([N+](=O)[O-])ccc1OC)S(=O)(=O)c1ccccc1 (configuration not stated)	i	23	i	i	i	20
Cc1ccnc(NC(=O)Nc2ccc(Br)cc2Cl)c1	i	i	i	i	i	nt
Cc1cc(C)cc(NC(=S)NCCN(C2CCCCC2)C2CCCC2)c1	i	21	i	i	i	nt
OC(COC(c1ccccc1)c1ccccc1)CN1CCOCC1 (configuration not stated)	i	i	i	i	i	nt
CNc1ccc(C(O)(C(F)(F)F)C(F)(F)F)cc1C(O)(C(F)(F)F)C(F)(F)F	46	i	i	i	58	i
CC(=O)c1sc(NC(=O)c2ccc(Cn3cc(Br)cn3)o2)nc1C	46	i	i	i	48	i
OC(CNCCc1ccc(C(F)(F)F)cc1)COc1ccc2ccccc2c1 (configuration not stated)	i	i	i	i	i	i
O=C(Nc1ccc(-n2ccc(C(F)(F)F)n2)cc1)Nc1cccc(Cl)c1	52	nt	i	i	40	nt
COCCN(Cc1ccco1)C(=O)Cn1ncc2c(=O)oc3ccccc3c21	i	nt	i	i	i	nt
COc1cccc2c1C(=O)C=C(C)C2=O	51	i	i	i	34	i
CCC(=O)OCc1c(C(F)(F)F)nn(C)c1Sc1ccc(F)cc1	i	i	i	11	i	i
COc1ccc(CNCCC(c2ccccc2)c2ccc3c(c2)OCO3)cc1 (configuration not stated)	i	34	i	i	i	17
CCOC(=O)c1cnc2ccc(OCC)cc2c1NCc1ccccc1OC	i	27	i	i	i	49
Cc1cc(C)n(-c2nc(SCCN(C)C)c3c4c(sc3n2)COC(C)(C)C4)n1	i	147.1	i	i	i	78.1
CCC(=O)OCc1c(C(F)(F)F)nn(C)c1Sc1ccc(Cl)cc1	i	i	i	i	i	i
COC(=O)CSc1nc(-c2ccccc2)nc2ccc(F)cc12	i	i	i	i	i	i
CCOC(=O)c1c(C)oc2ccc(O)c(CN(C)C)c12	61	i	i	i	53	i
O=C(Nc1nc2ccccc2s1)C1CCN(S(=O)(=O)c2cc([N+](=O)[O-])ccc2Cl)CC1	80	nt	i	i	82	nt
COc1ccccc1CNC(=O)c1cn(C)c2ccc(S(=O)(=O)N3CCCC3)cc2c1=O	i	i	i	i	i	nt
CCCCC[C@H](O)/C=C/[C@@H]1[C@@H](C/C=C\CCCC(=O)OC)[C@@H](O)C[C@H]1O	i	63	i	i	i	20
